We go through two molecules from ChEMBL document CHEMBL4673255, “Acylated 1H-1,2,4-Triazol-5-amines Targeting Human Coagulation Factor XIIa and Thrombin: Conventional and Microscale Synthesis, Anticoagulant Properties, and Mechanism of Action” (J Med Chem, 2020).

As usually defined, the IC50 is the concentration that inhibits the measured activity by half. The term inhibition denotes the relative decrease from the control value, in per cent.

The nature of series [1]: Inhibition of porcine trypsin using Z-Gly-Gly-Arg-AMC as fluorogenic substrate measured at 1 min interval for 1 hr by fluorometric assay. The arrangement: species or system Sus scrofa.
Series [2] concerns Plasma. Put plainly: Anticoagulant activity in human platelet-rich plasma assessed as reduction in TF-induced thrombin generation by measuring endogenous thrombin potential at 100 uM preincubated for 15 mins followed by TF addition by Z-Gly-Gly-Arg-AMC substrate based calibrated automated thrombography (reference value: 1203 +/- 44 AU.min/L). Format: functional. The note with it: 0.25 h. The method, boiled down:
(§1)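 Tissue-factor-triggered homogeneous thrombin generation followed by fluorogenic substrate cleavage. Read-outs: clotting time (T1/2), peak amplitude (Amax, AU/L), time to peak (Tmax) and ETP (AU·min/L). DMSO and buffer served as controls. n = 3, mean ± SD.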

Series [3] concerns Blood. Nature of the series: Anticoagulant activity in human blood assessed as concentration required to double the activated partial thromboplastin time incubated for 1 min followed by aPTT reagent based assay. It counts as functional. In short, it runs like this: (§2)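 Compounds were tested at 300 µM, and the increase was expressed relative to DMSO. The doubling concentration (EC2×) is the concentration prolonging aPTT twofold. At least triplicate, mean ± SD.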

The test system of series [4] is Plasma. Put plainly: Anticoagulant activity in human platelet-rich plasma assessed as reduction in TF-induced thrombin generation by measuring Tmax of clotting time at 100 uM preincubated for 15 mins followed by TF addition by Z-Gly-Gly-Arg-AMC substrate based calibrated automated thrombography (reference value: 8.1 +/- 0.6 min). It counts as functional, cell-free. In short, it runs like this: as §1

In series [5] the target is T1, Coagulation factor XII (Homo sapiens) (UniProt P00748).
T1 sequence (whole entry): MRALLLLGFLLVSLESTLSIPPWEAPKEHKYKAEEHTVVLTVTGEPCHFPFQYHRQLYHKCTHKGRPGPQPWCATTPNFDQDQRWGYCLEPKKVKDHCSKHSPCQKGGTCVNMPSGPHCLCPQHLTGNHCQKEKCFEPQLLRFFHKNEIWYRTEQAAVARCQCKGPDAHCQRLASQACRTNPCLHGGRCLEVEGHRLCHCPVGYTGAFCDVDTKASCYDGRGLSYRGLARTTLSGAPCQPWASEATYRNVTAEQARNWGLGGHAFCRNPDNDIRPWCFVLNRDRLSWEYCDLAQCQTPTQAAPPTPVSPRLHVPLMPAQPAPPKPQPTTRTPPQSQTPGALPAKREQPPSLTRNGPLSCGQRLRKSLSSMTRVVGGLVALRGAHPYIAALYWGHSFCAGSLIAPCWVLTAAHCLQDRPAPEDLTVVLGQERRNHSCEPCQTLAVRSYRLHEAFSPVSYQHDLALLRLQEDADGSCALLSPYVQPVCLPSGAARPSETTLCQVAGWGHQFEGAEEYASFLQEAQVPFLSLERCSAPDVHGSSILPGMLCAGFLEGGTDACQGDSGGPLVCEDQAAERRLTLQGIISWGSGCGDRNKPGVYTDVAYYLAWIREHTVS
Nature of the series: Inhibition of human coagulation factor XIIA using Boc-Gln-Gly-Arg-AMC as fluorogenic substrate at 100 nM measured at 1 min interval for 1 hr by fluorometric assay relative to control. The method, boiled down:
(§3)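 Screening of crude microscale amide-coupling products. Conversion was measured by 1H NMR and product content normalised to 76 µmol/L in DMSO, then tested at 1 µM and 100 nM in the fluorogenic FXIIa or thrombin assay. A 0-conversion reaction served as blank. Percent inhibition is from triplicates.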

Another series concerns HepG2. Put plainly: Cytotoxicity against human HepG2 cells assessed as reduction in cell viability at 100 uM incubated for 48 hrs by alamar blue assay relative to control. To be noted: hepg2, 48 h. It counts as cell-based. On the technique in general: Resazurin is reduced to fluorescent resorufin, in cell work by metabolically active cells.
A further series addresses T2, Monoglyceride lipase (Homo sapiens, UniProt Q99685).
T2 sequence (Q99685 whole entry): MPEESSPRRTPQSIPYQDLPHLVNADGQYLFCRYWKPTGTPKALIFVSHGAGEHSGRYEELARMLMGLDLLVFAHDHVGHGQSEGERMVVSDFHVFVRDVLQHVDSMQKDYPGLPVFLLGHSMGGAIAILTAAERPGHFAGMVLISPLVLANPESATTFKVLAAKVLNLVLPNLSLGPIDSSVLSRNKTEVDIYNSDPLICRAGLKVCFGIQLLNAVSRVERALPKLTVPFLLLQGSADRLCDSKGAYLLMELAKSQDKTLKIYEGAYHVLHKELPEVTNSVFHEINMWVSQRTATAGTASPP
Put plainly: Inhibition of human recombinant MAGL using 1,3-dihydroxypropan-2-yl 4-pyren-1-ylbutanoate as substrate measured after 45 mins by reverse-phase HPLC-based fluorescence assay.

Series [6] has as its target T1, Coagulation factor XII (Homo sapiens). Nature of the series: Inhibition of human coagulation factor XIIA in presence of Boc-Gln-Gly-Arg-AMC as fluorogenic substrate at 1 uM measured at 1 min interval for 1 hr by fluorometric assay relative to control. The method, boiled down: as §3
In series [7] the test system is Blood. Put plainly: Anticoagulant activity in human blood assessed as increase in activated partial thromboplastin time at 300 uM incubated for 1 min by aPTT reagent based assay relative to control. Format: functional. The method, boiled down: as §2
Series [8] has as its target T3, Fatty-acid amide hydrolase 1 (Rattus norvegicus, UniProt P97612).
T3 sequence (P97612 whole entry): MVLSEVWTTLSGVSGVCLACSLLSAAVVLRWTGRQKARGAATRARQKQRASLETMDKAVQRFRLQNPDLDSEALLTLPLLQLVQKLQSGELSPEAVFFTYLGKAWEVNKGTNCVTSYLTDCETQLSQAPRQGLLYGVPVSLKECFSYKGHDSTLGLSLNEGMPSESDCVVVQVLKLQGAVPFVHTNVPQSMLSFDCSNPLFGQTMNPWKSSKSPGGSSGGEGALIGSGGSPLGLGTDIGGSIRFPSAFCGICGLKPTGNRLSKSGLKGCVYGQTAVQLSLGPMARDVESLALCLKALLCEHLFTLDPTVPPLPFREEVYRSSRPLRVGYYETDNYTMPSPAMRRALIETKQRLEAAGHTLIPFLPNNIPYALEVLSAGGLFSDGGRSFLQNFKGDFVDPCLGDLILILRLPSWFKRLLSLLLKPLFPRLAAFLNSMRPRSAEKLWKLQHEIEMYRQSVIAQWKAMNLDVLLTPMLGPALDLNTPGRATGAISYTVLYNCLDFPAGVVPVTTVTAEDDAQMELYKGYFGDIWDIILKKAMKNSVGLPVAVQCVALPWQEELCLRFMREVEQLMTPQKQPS
Put plainly: Inhibition of FAAH in rat brain membrane using N-(2-hydroxyethyl)-4-pyren-1-ylbutanamide as substrate measured after 60 mins by reverse-phase HPLC-based fluorescence assay. Format: cell membranes.

Series [9] relates to Plasma. Put plainly: Anticoagulant activity in human platelet-rich plasma assessed as reduction in TF-induced thrombin generation by measuring amplitude of thrombin peak at 100 uM preincubated for 15 mins followed by TF addition by Z-Gly-Gly-Arg-AMC substrate based calibrated automated thrombography (reference value: 63 +/- 3.7 AU/L). Format: functional. The note with it: 0.25 h. The method, boiled down:
as §1

A further series has as its target Plasma kallikrein (Homo sapiens, UniProt P03952). Nature of the series: Inhibition of human kallikrein using Mes-dArg-Pro-Arg-AMC as fluorogenic substrate measured at 1 min interval for 1 hr by fluorometric assay.
Another series concerns the target Coagulation factor XI (Homo sapiens, UniProt P03951). Nature of the series: Inhibition of human coagulation factor XIA using Mes-dArg-Pro-Arg-AMC as fluorogenic substrate measured at 1 min interval for 1 hr by fluorometric assay.

Sequence of Plasma kallikrein (P03952 20-390 limits assumed): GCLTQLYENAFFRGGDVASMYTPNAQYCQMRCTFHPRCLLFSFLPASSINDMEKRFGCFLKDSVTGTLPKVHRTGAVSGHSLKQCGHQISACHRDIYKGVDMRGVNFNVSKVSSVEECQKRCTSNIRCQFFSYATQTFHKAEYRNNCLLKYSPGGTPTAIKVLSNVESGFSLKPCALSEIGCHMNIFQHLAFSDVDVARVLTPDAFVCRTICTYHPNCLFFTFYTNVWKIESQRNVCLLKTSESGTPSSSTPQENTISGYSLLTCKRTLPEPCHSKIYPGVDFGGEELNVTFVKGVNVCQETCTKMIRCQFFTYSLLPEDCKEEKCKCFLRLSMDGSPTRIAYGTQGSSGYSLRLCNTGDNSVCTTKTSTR
Sequence of Plasma kallikrein (P03952 391-638 limits assumed): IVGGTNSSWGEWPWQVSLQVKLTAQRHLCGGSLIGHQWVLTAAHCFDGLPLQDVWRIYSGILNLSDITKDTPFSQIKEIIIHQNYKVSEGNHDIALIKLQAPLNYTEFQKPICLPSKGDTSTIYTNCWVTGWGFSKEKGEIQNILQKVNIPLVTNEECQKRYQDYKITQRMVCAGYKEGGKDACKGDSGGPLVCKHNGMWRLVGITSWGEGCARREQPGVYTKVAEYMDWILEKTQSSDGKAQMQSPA
Sequence of Coagulation factor XI (P03951 19-387 limits assumed): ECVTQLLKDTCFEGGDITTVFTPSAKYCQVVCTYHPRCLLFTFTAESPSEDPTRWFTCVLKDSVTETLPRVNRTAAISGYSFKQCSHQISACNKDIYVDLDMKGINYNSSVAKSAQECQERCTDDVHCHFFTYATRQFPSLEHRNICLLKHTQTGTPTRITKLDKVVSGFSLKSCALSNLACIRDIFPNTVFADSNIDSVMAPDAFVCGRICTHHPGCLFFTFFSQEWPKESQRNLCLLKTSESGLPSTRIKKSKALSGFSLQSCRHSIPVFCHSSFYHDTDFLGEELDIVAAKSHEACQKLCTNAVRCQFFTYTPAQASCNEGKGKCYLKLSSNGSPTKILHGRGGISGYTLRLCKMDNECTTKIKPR
Sequence of Coagulation factor XI (P03951 388-625 limits assumed): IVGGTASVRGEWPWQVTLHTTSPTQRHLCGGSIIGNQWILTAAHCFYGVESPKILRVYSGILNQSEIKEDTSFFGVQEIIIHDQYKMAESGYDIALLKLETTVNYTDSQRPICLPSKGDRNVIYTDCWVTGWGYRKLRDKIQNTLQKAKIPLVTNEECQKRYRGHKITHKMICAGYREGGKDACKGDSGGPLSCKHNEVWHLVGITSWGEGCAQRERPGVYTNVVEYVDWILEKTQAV

On to `Nc1nc(-c2ccccn2)nn1C(=O)c1ccc2ccccc2c1`, for which the half-maximal inhibitory concentration (IC50) (in series [1]; on Monoglyceride lipase; in series [8]; at Plasma kallikrein; on Coagulation factor XI) was greater than 5 µM in each case. The Activity in the series with Plasma [2] is reported as 2160 AU.min/L; with HepG2 it was 25%; in the series on Blood [7], 212%; with Plasma [9], 175.5 AU/L. Further, the 2aPTT with Blood [3] is 107 µM. Also, in the series on Plasma [4], the Tmax was 8 min. In addition, the inhibition in series [5] was found to be 19%; in series [6] it was 77%.

In the case of `Nc1nc(-c2ccccn2)nn1C(=O)c1cccc2ccccc12`, the IC50 (in [1]; at Monoglyceride lipase; in series [8]; against Plasma kallikrein; against Coagulation factor XI) was greater than 5 µM throughout. The Activity in the series with Plasma [2] came to 738 AU.min/L; with HepG2 it was 8%; with Blood [7] it was 176%; in the series on Plasma [9], 53.3 AU/L. Besides, the 2aPTT in the series with Blood [3] was found to be 236 µM. Moreover, the Tmax in the series on Plasma [4] turned out to be 7 min. For the same molecule, the values for the inhibition in series [5] and in series [6] were 77% and 98%, respectively.
